Measurements from ChEMBL document CHEMBL1128184, “Topoisomerase II-mediated DNA cleavage by adocia- and xestoquinones from the Philippine sponge Xestospongia sp” (J Med Chem, 1995).

Key:
[1] = tested on: HCT-116; assay: Cytotoxicity against HCT116 cells.; type: functional, cell-based; details: Homo sapiens
Outline: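 HCT 116 human colon tumour cells in McCoy's medium with 10% FBS, seeded at 40 000 cells/well and allowed 4 h to attach. Drug added in DMSO (0.5%), 3 days continuous exposure, four replicate wells per dose. MTT (5 mg/mL in PBS) added for 4 h, formazan dissolved in acidic 2-propanol, A540 read against DMSO controls for percent growth inhibition.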

[2] = tested on: XRS6; assay: Cytotoxicity against CHO cell line xrs6; type: functional, cell-based; details: Cricetulus griseus
Outline: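 MTT assay on DNA double-strand-break repair-deficient CHO xrs-6 cells grown in αMEM with serum, seeded at 60 000 cells/well and allowed to attach 4 h. Drug added from DMSO stock, final DMSO 1% or less, four replicate wells per dose. Exposure 18 h, then drug-free medium. Absorbance at 540 nm, compared against DMSO-only wells to give percent growth inhibition.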

[3] = molecular target: DNA topoisomerase II (Homo sapiens) (UniProt P11388+Q02880); assay: In vitro inhibition of partially purified human ovarian carcinoma topoisomerase II of kDNA decatenation; type: protein assay
Outline: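 Decatenation of kinetoplast DNA (0.2 μg) by one unit of partially purified human ovarian carcinoma topoisomerase II in 50 mM Tris-HCl pH 8.0, 120 mM KCl, 10 mM MgCl2, 1 mM ATP, 0.5 mM DTT, 30 μg/mL BSA. Compound added in DMSO. Stopped with sarkosyl stop buffer, 1% agarose/ethidium gel, UV visualization. Value is the concentration apparently inhibiting 90% of monomer-length kDNA production.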

[4] = molecular target: T1, DNA topoisomerase 2 (Drosophila melanogaster) (UniProt P15348); assay: Inhibition of commercially obtained pure Drosophila Topoisomerase II in catalytic DNA unwinding.
T1 sequence (whole entry): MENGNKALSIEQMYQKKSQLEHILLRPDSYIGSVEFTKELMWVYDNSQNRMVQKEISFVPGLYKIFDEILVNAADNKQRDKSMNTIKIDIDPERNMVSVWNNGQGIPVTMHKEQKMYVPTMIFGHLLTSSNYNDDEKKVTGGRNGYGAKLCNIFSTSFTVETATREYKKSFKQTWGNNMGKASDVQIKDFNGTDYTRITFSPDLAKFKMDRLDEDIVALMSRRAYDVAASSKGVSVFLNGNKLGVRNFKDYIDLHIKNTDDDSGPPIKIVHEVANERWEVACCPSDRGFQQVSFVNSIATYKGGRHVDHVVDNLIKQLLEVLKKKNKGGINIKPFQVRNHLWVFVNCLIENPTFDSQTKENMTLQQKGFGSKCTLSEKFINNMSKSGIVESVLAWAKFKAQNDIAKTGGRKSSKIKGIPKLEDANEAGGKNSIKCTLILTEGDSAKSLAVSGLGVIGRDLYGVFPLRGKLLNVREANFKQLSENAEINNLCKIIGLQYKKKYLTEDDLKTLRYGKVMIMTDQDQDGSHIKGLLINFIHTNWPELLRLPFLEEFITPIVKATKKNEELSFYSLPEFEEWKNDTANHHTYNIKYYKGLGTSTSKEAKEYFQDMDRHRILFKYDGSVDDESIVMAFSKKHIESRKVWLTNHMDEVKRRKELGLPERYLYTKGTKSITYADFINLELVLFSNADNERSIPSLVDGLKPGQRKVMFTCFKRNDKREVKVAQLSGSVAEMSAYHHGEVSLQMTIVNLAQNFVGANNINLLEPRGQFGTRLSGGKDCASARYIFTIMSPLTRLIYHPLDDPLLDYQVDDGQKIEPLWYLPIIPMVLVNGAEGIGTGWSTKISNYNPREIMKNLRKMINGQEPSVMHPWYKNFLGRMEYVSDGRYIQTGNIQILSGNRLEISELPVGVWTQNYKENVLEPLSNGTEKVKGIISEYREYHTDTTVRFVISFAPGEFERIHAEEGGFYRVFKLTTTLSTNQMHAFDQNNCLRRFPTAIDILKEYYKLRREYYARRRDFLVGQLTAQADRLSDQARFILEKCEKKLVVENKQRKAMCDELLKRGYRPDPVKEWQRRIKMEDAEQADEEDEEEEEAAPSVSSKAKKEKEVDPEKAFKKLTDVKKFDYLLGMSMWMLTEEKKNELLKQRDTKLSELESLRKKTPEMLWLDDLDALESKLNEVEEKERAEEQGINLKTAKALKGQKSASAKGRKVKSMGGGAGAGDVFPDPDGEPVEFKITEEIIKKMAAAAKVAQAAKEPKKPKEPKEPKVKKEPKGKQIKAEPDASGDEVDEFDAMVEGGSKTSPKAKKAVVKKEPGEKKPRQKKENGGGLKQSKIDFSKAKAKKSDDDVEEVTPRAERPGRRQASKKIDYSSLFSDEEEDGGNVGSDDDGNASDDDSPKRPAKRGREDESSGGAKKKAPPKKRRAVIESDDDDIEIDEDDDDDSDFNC
Outline: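 Relaxation assay with supercoiled pBR322 (0.5 μg) and pure Drosophila topoisomerase II at 3 units per reaction. Buffer: 50 mM Tris-HCl pH 8.0, 120 mM KCl, 10 mM MgCl2, 1 mM ATP, 0.5 mM DTT, 30 μg/mL BSA. Drug added in DMSO.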

[5] = Ratio of BR1 IC50 to xrs-6 IC50; type: functional
Outline: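 MTT assay run in parallel on repair-competent CHO BR1 (40 000 cells/well) and repair-deficient xrs-6 (60 000 cells/well), both in αMEM with serum. 4 h attachment, then 18 h drug exposure from DMSO (final 1% or less), then drug-free medium. Four wells per dose, A540 against DMSO controls. The ratio is the BR1 IC50 divided by the xrs-6 IC50.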

Q: With `C[C@@]12CCCc3coc(c31)C(=O)c1cc3c(cc12)C(=O)C=C(NCCS(=O)(=O)O)C3=O` as the compound, how does the IC50 [1] read?
A: > 143 µM

Q: What about the IC50 [2] of the same compound?
A: > 287 µM

Q: What does the source list for `C[C@@]12CCCc3coc(c31)C(=O)c1cc3c(cc12)C(=O)C1=C(NCCS1(=O)=O)C3=O` [ADOCIAQUINONE B]?
A: IC90 [3]: < 11 µM; IC50 [1]: 21 µM; IC90 [4]: 78 µM; IC50 [2]: 23 µM; Ratio [5]: 3

Q: With `C[C@@]12CCCc3coc(c31)C(=O)c1cc3c(cc12)C(=O)/C(=N/CCS(=O)(=O)O)C=C3O` as the compound, how does the IC50 [1] read?
A: > 143 µM

Q: What about the IC50 [2] of the same compound?
A: > 287 µM

Q: With `C[C@@]12CCCc3coc(c31)C(=O)c1cc3c(cc12)C(=O)C(=O)C(Cl)=C3O` as the compound, how does the IC50 [1] read?
A: 33 µM

Q: What about the IC50 [2] of the same compound?
A: 27 µM

Q: What about the Ratio [5] of the same compound?
A: 4.5

Q: Which results are given for `C[C@@]12CCCc3coc(c31)C(=O)c1cc3c(cc12)C(=O)C(Cl)=C(O)C3=O`?
A: IC50 [1]: 33 µM; IC50 [2]: 27 µM; Ratio [5]: 4.5

Q: Which IC50 [2] does the source give for `COc1cc(NS(C)(=O)=O)ccc1Nc1c2ccccc2nc2ccccc12` [AMSACRINE] here?
A: 0.24 µM

Q: What about the Ratio [5] of the same compound?
A: 4

Q: Which IC50 [1] does the source give for `C[C@@]12CCCc3coc(c31)C(=O)c1cc3c(cc12)C(=O)C1=NCCS(=O)(=O)C1=C3O` [ADOCIAQUINONE A] here?
A: 24 µM

Q: What about the IC50 [2] of the same compound?
A: 78 µM

Q: And the Ratio [5]?
A: 3

Q: Which IC50 [1] does the source give for `COC1=CC(=O)c2cc3c(cc2C1=O)[C@]1(C)CCCc2coc(c21)C3=O` here?
A: 28 µM

Q: What about the IC50 [2] of the same compound?
A: 4.3 µM

Q: And the Ratio [5]?
A: 3

Q: Which IC90 [4] does the source give for `O=C1c2c(O)ccc(O)c2C(=O)c2c(NCCNCCO)ccc(NCCNCCO)c21` [MITOXANTRONE] here?
A: 56 µM

Q: And the IC50 [2]?
A: 0.001 µM

Q: Which IC90 [4] does the source give for `COc1cc([C@@H]2c3cc4c(cc3[C@@H](O[C@@H]3O[C@@H]5CO[C@@H](C)O[C@H]5[C@H](O)[C@H]3O)[C@H]3COC(=O)[C@H]23)OCO4)cc(OC)c1O` [ETOPOSIDE] here?
A: 85 µM

Q: What about the IC50 [2] of the same compound?
A: 0.14 µM

Q: What about the Ratio [5] of the same compound?
A: 7

Q: Which results are given for `COC1=CC(=O)c2cc3c(cc2C1=O)C(=O)c1occ2c1[C@@]3(C)CCC2`?
A: IC50 [1]: 28 µM; IC50 [2]: 4.3 µM; Ratio [5]: 3
